Key:
[1] = MRT (0 to t) in Sprague-Dawley rat at 10 mg/kg, po measured for 0.083 to 24 hrs by LC-MS/MS analysis; type: ADME, organism-based; details: in vivo
A549 [2] = assay: Induction of apoptosis in human A549 cells assessed as late apoptotic cells at 0.3 uM incubated for 48 hrs by annexin V-FITC/PI double staining based flow cytometric analysis (reference value: 0.039%); type: functional
[3] = Apparent clearance in Sprague-Dawley rat at 10 mg/kg, po measured for 0.083 to 24 hrs by LC-MS/MS analysis; type: ADME, organism-based; details: in vivo, read-out: CL(app) (converted)
[4] = molecular target: Bromodomain-containing protein 3 (Homo sapiens) (UniProt Q15059); assay: Binding affinity to BRD3 bromodomain 1 (unknown origin) at 20 uM by Alpha screen assay relative to control
Bromodomain-containing protein 3 (Homo sapiens), sequence (Q15059 2-726 limits assumed): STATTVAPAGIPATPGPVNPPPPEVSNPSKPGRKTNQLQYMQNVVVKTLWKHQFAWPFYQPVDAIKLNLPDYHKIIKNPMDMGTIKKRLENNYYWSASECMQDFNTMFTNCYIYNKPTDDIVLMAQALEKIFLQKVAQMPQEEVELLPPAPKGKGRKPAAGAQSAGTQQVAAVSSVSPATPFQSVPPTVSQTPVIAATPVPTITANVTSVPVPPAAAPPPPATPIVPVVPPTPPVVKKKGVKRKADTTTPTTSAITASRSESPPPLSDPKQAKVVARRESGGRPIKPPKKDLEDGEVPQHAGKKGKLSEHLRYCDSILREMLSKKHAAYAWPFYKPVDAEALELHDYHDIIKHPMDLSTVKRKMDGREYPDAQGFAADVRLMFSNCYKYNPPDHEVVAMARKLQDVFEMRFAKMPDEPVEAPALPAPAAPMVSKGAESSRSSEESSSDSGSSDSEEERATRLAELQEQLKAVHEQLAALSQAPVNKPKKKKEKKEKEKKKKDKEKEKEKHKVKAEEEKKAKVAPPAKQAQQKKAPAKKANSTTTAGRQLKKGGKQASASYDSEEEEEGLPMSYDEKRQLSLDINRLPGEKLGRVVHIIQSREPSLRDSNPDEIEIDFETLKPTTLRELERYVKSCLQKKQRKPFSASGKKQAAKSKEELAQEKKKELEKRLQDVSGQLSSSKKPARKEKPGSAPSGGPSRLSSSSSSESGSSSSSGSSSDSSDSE

[5] = molecular target: Bromodomain-containing protein 2 (Homo sapiens) (UniProt P25440); assay: Binding affinity to BRD2 bromodomain 1 (unknown origin) at 20 uM by Alpha screen assay relative to control
Bromodomain-containing protein 2 (Homo sapiens), sequence (P25440 whole entry, looked up): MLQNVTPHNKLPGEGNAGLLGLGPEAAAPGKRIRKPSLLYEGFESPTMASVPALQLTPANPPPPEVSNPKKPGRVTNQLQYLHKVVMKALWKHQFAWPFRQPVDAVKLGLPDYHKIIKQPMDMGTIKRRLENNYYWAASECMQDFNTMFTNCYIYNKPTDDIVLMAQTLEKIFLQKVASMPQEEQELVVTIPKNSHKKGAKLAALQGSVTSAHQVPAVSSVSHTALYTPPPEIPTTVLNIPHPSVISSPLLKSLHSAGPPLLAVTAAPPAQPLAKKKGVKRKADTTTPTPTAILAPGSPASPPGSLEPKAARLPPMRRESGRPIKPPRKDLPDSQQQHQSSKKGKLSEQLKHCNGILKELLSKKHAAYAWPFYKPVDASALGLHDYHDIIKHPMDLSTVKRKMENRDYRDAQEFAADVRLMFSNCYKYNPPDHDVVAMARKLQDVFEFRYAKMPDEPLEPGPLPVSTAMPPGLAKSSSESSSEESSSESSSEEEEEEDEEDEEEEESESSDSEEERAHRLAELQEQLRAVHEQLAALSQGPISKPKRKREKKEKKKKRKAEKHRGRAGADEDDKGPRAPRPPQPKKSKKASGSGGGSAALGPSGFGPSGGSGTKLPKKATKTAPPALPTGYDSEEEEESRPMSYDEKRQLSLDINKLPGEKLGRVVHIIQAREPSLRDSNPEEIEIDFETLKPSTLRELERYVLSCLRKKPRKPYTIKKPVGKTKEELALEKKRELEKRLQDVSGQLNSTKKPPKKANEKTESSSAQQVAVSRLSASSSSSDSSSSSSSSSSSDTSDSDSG

A549 [6] = assay: Induction of apoptosis in human A549 cells assessed as early apoptotic cells at 0.3 uM incubated for 48 hrs by annexin V-FITC/PI double staining based flow cytometric analysis (reference value: 1.76%); type: functional
[7] = Volume of distribution at steady state in Sprague-Dawley rat at 2.5 mg/kg, iv measured for 0.083 to 24 hrs by LC-MS/MS analysis; type: ADME, organism-based; details: in vivo, read-out: Vdss
[8] = Half life in Sprague-Dawley rat at 2.5 mg/kg, iv measured for 0.083 to 24 hrs by LC-MS/MS analysis; type: ADME, organism-based; details: in vivo
A549 [9] = assay: Induction of cell cycle arrest in human A549 cells assessed as increase in accumulation at M phase incubated for 48 hrs by BrdU/PI staining based flow cytometric analysis; type: functional
Method in brief: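 Subconfluent A549 cells exposed 48 h to 0.3–5.0 μM with DMSO vehicle control. Pulse-labelled with 10 μM BrdU for 30 min at 37 °C before harvest. Fixed in 70% ethanol, denatured in 2 M HCl, neutralised, then stained with fluorescein anti-BrdU antibody and propidium iodide. Analysed by flow cytometry with 488 nm excitation.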

A549 [10] = assay: Induction of apoptosis in human A549 cells assessed as viable cells at 5.0 uM incubated for 48 hrs by annexin V-FITC/PI double staining based flow cytometric analysis (reference value: 98.2%); type: functional; details: A549, 48 h, read-out: Activity
[11] = molecular target: Bromodomain-containing protein 4 (Homo sapiens, UniProt O60885); assay: Inhibition of recombinant human His-tagged BRD4 bromodomain 1/2 (2 to 1362 residues) expressed in […] insect cells using biotinylated H4(1 to 21)K5/8/12/16Ac peptide as substrate preincubated for 30 mins followed by substrate addition and measured after 30 mins by Alpha screen assay
[12] = molecular target: T1, Bromodomain-containing protein 9 (Homo sapiens) (UniProt Q9H8M2); assay: Binding affinity to BRD9 (unknown origin) at 20 uM by Alpha screen assay relative to control
T1 sequence (whole entry): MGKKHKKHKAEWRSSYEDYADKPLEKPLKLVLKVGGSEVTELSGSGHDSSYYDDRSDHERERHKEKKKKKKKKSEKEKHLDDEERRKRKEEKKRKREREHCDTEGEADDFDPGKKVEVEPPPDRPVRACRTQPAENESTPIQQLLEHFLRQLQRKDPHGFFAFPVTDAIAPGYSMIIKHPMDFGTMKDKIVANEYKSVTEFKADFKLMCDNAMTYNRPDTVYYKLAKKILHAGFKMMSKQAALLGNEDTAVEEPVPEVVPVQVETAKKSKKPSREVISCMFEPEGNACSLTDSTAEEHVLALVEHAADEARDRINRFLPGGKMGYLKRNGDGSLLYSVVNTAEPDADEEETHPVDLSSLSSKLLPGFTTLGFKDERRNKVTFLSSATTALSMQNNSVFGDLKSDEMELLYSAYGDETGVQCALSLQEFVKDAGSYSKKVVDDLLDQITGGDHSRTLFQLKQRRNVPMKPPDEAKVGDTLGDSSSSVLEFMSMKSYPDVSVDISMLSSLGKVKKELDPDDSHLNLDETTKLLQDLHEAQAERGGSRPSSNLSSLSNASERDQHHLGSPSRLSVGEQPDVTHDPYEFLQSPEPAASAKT

A549 [13] = assay: Inhibition of BET in human A549 cells assessed as downregulation of c-Myc protein expression level incubated for 48 hrs by western blot analysis; type: cell-based
Method in brief: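 A549 cells seeded at 400000 per well, grown overnight in 10% FBS medium, then given serially diluted compound for 48 h. c-Myc in lysates detected with a mouse monoclonal antibody; GAPDH used as loading control.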

[14] = molecular target: Bromodomain-containing protein 2 (Homo sapiens) (UniProt P25440); assay: Binding affinity to BRD2 bromodomain 2 (unknown origin) at 20 uM by Alpha screen assay relative to control
[15] = Volume of distribution at steady state in Sprague-Dawley rat at 10 mg/kg, po measured for 0.083 to 24 hrs by LC-MS/MS analysis; type: ADME, organism-based; details: in vivo
[16] = AUC (0 to t) in Sprague-Dawley rat at 2.5 mg/kg, iv measured for 0.083 to 24 hrs by LC-MS/MS/MS analysis; type: ADME, organism-based; set-up: time upper 24 hr, dose 2.5 mg/kg, time lower 0.083 hr, route intravenous; details: in vivo
[17] = molecular target: Bromodomain-containing protein 3 (Homo sapiens) (UniProt Q15059); assay: Binding affinity to BRD3 bromodomain 2 (unknown origin) at 20 uM by Alpha screen assay relative to control
A549 [18] = assay: Induction of apoptosis in human A549 cells assessed as viable cells at 0.3 uM incubated for 48 hrs by annexin V-FITC/PI double staining based flow cytometric analysis (reference value: 98.2%); type: functional; details: A549, 48 h, read-out: Activity

MRT last [1]: 7.52 h
CL/F [3]: 303 mL/min/kg
Activity [4]: > 70%
Activity [5]: > 70%
Vd [7]: 76.7 L/kg
half-life [8]: 10.4 h
IC50 [11]: 240 nM
Activity [12]: > 30%
Activity [14]: > 70%
Vdss [15]: 97.34 L/kg
AUC(0-t) [16]: 383 ng·h/mL
Activity [17]: > 70%
Compound: COc1ccc(Cl)cc1S(=O)(=O)Nc1ccc2[nH]c(=O)c3ccccc3c2c1
Activity (A549 [2]): 2.63%
Activity (A549 [6]): 27.7%
Activity (A549 [9]): Dose-dependent effect
viability at 5 µM (A549 [10]): 19.7%
inhibition (A549 [13]): Dose-dependent effect
viability at 0.3 µM (A549 [18]): 69.6%
